From ChEMBL document CHEMBL5036324 (J Med Chem, 2021)
Converted amounts (≈) assume the structure as drawn. The source made the active and inactive calls. The calls are words filed in the database; no cut-off is given here.

Assays:
[1] = Aqueous solubility of compound; type: physicochemical
[2] = biological target: T1, Toll-like receptor 8 (Homo sapiens) (UniProt Q9NR97); assay: Agonist activity at human TLR8 expressed in HEK-Blue hTLR8 cells assessed as activation of NFkappaB incubated for 6 to 16 hrs by SEAP reporter gene based assay; type: cell-based; details: filed as agonist, time 6-16 hrs
T1 sequence (whole entry): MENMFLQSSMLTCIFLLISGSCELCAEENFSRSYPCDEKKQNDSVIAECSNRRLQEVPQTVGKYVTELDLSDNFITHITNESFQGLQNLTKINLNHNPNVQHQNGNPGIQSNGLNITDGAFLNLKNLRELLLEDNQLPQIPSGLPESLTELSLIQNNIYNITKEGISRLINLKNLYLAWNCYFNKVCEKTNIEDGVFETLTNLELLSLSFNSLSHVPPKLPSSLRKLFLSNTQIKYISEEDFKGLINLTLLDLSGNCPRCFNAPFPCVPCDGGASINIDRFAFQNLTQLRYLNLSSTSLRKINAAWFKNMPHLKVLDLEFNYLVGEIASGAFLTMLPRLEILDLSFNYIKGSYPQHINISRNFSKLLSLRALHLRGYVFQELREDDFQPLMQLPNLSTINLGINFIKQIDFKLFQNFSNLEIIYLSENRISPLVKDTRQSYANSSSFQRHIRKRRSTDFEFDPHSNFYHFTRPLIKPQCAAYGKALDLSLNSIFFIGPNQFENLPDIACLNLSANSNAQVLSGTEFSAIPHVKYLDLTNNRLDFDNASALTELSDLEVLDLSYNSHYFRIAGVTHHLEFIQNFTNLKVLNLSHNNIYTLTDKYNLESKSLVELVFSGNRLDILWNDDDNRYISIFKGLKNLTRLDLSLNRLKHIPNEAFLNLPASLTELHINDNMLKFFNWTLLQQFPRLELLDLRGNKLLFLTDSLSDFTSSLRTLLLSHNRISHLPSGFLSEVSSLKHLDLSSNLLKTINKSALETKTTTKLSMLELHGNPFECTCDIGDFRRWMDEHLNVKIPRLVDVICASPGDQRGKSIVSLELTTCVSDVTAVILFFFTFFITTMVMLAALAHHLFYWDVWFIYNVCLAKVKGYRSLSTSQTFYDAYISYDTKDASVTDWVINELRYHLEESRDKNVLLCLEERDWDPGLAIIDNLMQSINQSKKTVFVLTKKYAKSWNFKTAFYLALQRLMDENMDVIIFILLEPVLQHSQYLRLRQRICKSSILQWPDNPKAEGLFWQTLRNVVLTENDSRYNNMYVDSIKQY
Summary of the method: (§1)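 HEK293-derived SEAP reporter cells stably expressing the matching human TLR (2, 3, 4, 7, 8 or 9), kept under selection antibiotics. SEAP is driven by an NF-κB/AP-1-inducible promoter. HEK-Blue Null2-k (no TLR7/8) serves as the parental line. Cells were given escalating concentrations of stimuli for 6−16 h, then SEAP was read with HEK-Blue detection at 620 nm.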

[3] = biological target: Toll-like receptor 4 (Homo sapiens) (UniProt O00206); assay: Agonist activity at human TLR4 expressed in HEK-Blue hTLR4 cells assessed as activation of NFkappaB incubated for 6 to 16 hrs by SEAP reporter gene based assay; type: cell-based; details: time 6-16 hrs; summary of the method: as §1
[4] = Subacute toxicity in BALB/c mouse assessed as pathological changes in kidney at 15 mg/kg, ip administered as single dose by H and E staining based microscopic analysis; type: organism-based; details: in vivo
Summary of the method: (§2)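 Subacute toxicity study in BALB/c mice given ip TLR7/8 agonist. Tissues from treated and control mice were examined by hematoxylin and eosin staining.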

[5] = Acute toxicity in BALB/c mouse assessed as maximum tolerated dose; details: in vivo
[6] = biological target: Toll-like receptor 3 (Homo sapiens) (UniProt O15455); assay: Agonist activity at human TLR3 expressed in HEK-Blue hTLR3 cells assessed as activation of NFkappaB incubated for 6 to 16 hrs by SEAP reporter gene based assay; type: cell-based; details: time 6-16 hrs; summary of the method: as §1
[7] = Subacute toxicity in BALB/c mouse assessed as pathological changes in heart at 15 mg/kg, ip administered as single dose by H and E staining based microscopic analysis; type: organism-based; details: in vivo; summary of the method: as §2
[8] = biological target: Toll-like receptor 2 (Homo sapiens) (UniProt O60603); assay: Agonist activity at human TLR2 expressed in HEK-Blue hTLR2 cells assessed as activation of NFkappaB incubated for 6 to 16 hrs by SEAP reporter gene based assay; type: cell-based; details: time 6-16 hrs; summary of the method: as §1
[9] = biological target: T2, Toll-like receptor 7 (Homo sapiens) (UniProt Q9NYK1); assay: Agonist activity at human TLR7 expressed in HEK-Blue hTLR7 cells assessed as activation of NFkappaB incubated for 6 to 16 hrs by SEAP reporter gene based assay; type: cell-based; details: filed as agonist, time 6-16 hrs; summary of the method: as §1
T2 sequence (whole entry): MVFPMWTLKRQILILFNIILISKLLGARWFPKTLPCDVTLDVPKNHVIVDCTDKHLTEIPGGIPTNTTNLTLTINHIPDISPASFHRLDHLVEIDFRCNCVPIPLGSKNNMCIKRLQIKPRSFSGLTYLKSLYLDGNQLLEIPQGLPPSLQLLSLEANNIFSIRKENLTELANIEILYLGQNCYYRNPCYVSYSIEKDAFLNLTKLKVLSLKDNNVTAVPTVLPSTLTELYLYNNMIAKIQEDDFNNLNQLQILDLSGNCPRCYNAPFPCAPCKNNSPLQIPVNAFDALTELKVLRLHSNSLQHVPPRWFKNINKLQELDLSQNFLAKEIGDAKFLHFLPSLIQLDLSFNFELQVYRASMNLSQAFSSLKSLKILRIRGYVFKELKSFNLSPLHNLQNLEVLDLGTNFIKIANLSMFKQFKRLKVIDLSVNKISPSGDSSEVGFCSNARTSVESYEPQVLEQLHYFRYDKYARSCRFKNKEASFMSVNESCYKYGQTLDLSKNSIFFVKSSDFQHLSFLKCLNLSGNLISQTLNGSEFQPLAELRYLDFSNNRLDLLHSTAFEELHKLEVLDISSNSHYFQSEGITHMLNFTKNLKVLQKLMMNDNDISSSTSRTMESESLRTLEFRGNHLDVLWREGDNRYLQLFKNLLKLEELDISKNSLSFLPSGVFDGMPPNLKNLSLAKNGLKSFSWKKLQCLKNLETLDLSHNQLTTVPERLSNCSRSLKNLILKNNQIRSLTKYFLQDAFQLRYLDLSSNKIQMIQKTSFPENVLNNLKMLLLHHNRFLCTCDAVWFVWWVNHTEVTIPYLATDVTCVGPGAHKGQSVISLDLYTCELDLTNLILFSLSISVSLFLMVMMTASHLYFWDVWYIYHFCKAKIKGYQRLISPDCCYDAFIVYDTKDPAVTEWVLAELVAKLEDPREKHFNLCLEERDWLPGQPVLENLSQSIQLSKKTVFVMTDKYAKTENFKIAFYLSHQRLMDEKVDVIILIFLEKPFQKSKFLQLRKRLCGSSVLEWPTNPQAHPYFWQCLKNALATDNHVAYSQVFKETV

[10] = Acute toxicity in BALB/c mouse assessed as mild diarrhea at 15 to 80 mg/kg, ip administered as single dose measured after 24 hrs; type: organism-based; details: in vivo, dose 15-80 mg/kg

Chain of Toll-like receptor 2 (Homo sapiens) (O60603 whole entry): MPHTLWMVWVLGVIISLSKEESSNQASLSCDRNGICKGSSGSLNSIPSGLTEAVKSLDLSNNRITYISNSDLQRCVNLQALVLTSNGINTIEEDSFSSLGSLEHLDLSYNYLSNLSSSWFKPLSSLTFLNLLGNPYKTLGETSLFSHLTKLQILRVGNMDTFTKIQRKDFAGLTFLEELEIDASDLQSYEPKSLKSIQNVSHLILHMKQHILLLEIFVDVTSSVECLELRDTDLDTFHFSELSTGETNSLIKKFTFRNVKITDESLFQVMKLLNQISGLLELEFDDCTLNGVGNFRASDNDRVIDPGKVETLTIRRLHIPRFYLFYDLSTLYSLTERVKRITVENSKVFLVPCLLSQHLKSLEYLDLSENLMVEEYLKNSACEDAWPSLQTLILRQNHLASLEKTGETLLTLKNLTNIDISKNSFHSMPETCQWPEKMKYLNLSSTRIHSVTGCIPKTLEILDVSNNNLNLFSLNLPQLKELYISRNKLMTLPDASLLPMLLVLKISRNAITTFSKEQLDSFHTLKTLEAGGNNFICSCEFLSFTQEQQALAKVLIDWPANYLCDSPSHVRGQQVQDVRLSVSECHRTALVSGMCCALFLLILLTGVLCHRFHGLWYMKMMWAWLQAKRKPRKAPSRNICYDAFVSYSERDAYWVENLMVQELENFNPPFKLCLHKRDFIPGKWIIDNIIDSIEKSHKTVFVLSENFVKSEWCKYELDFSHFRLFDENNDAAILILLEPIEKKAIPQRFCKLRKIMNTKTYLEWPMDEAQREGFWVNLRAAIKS
Chain of Toll-like receptor 4 (Homo sapiens) (O00206 whole entry): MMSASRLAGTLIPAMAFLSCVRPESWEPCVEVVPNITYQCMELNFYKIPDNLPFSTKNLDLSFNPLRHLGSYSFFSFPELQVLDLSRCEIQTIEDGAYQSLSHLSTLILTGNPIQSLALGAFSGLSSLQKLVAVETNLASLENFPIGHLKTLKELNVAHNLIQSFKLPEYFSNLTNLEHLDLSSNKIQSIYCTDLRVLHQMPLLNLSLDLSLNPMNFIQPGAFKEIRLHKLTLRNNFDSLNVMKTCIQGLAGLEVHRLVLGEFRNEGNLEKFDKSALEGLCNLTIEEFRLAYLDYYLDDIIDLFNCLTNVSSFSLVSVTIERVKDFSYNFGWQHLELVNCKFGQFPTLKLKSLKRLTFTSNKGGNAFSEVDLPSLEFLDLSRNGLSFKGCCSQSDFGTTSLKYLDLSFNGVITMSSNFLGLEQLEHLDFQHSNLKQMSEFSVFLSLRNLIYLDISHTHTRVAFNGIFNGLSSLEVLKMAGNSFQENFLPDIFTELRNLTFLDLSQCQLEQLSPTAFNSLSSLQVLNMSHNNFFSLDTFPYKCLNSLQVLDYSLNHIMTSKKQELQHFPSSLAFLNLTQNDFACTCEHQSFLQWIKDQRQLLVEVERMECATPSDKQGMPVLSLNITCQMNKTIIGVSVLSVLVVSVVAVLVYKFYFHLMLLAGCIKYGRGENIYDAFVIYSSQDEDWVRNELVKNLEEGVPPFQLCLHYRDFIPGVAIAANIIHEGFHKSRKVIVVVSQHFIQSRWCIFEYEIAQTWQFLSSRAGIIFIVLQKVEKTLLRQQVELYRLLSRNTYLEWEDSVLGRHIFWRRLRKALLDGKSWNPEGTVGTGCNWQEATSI
Chain of Toll-like receptor 3 (Homo sapiens) (O15455 whole entry): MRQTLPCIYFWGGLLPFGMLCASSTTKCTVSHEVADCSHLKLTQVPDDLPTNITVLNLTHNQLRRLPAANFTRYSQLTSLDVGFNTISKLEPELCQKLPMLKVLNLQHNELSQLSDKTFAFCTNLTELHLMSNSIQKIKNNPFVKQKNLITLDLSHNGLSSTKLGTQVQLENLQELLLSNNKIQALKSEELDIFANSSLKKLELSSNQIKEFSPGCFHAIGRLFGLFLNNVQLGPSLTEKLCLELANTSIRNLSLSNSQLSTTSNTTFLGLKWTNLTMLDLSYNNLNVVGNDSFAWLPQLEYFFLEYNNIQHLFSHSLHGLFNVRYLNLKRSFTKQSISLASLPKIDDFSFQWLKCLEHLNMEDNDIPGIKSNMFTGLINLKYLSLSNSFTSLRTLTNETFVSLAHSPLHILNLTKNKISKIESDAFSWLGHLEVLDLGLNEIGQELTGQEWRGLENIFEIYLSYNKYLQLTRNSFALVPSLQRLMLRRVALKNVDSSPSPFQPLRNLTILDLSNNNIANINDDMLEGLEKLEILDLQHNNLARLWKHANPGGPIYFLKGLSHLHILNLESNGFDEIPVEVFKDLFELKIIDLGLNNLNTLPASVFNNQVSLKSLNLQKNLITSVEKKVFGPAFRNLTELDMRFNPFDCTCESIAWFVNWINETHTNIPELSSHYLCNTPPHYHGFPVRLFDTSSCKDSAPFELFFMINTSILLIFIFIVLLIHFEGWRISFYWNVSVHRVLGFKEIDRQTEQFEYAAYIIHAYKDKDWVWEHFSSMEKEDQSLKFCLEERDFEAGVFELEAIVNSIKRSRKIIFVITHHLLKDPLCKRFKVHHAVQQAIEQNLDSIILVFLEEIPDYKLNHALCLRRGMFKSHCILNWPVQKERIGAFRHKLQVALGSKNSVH

COCCNc1nc(N)nc2ccc(Cc3ccc(CN(C)C)cc3)nc12
solubility [1]: 1030 µg/mL (≈ 2810 µM)
Activity [2]: Active
Activity [3]: inactive
Activity [4]: Non-Toxic
MTD [5]: 45 mg/kg
Activity [6]: inactive
Activity [7]: Non-Toxic
Activity [8]: inactive
Activity [9]: Active
Activity [10]: Non-Toxic

CCCCNc1nc(N)nc2ccc(Cc3ccc(CN(C)C)cc3)nc12
solubility [1]: 45 µg/mL (≈ 123 µM)
Activity [2]: Active
Activity [3]: inactive
Activity [4]: Non-Toxic
MTD [5]: 30 mg/kg
Activity [6]: inactive
Activity [7]: Non-Toxic
Activity [8]: inactive
Activity [9]: Active
Activity [10]: Non-Toxic
